One data set concerns KNS-42. Nature of the data set: Inhibition of kynurenine production in human KNS-42 cells pretreated with IFN-gamma for 24 hrs followed by compound addition and measured after 24 hrs by Ehrlich's reagent based analysis. The class given is functional, cell-based. The note with it: dose 50-100 nM.
A further data set relates to U-87MG ATCC. Description: Inhibition of kynurenine production in human U87 cells overexpressing GFP-fused IDO1 cells pretreated with IFN-gamma for 24 hrs followed by compound addition and measured after 24 hrs by Ehrlich's reagent based analysis. In kind it is functional, cell-based. The note with it: dose 50-100 nM.
Data set [1] is described as follows: Half life in female C57BL/6J mouse brain at 50 mg/kg, ip by LC-MS/MS analysis. In kind it is ADME, organism-based.
For a further data set, the system named is PDX-6. Nature of the data set: Inhibition of kynurenine production in human PDX-6 cells pretreated with IFN-gamma for 24 hrs followed by compound addition and measured after 24 hrs by Ehrlich's reagent based analysis. The class given is functional, cell-based. As to conditions: dose 50-100 nM.
Data set [2] addresses T1, Protein cereblon/Indoleamine 2,3-dioxygenase 1 (Homo sapiens, UniProt P14902+Q96SW2). Description: PROTAC activity at CRBN/IDO1 in human U87 cells assessed as induction of IDO1 degradation by measuring remaining activity at 100 nM pretreated with IFN-gamma for 24 hrs followed by compound addition and measured after 2 hrs by Western blotting analysis (reference value: 100%). The class given is cell-based. The gist of the method:
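U87 cells under single continuous PROTAC treatment (50 and 100 nM), sampled at multiple time points up to 72 h. IDO1 assessed by Western blot.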
Target sequence in this assay (P14902 whole entry, looked up): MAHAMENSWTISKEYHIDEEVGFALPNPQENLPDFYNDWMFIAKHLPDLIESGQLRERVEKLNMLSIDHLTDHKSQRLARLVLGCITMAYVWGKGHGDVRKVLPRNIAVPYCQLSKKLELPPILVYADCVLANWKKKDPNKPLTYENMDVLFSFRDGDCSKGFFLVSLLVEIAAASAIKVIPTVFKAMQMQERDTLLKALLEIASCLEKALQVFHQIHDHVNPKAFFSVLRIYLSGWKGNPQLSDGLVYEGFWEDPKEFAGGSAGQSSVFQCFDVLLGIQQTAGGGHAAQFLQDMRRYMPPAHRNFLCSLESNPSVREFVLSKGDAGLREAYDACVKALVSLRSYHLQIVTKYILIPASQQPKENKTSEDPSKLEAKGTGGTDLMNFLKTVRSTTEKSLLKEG
Target sequence in this assay (Q96SW2 whole entry, looked up): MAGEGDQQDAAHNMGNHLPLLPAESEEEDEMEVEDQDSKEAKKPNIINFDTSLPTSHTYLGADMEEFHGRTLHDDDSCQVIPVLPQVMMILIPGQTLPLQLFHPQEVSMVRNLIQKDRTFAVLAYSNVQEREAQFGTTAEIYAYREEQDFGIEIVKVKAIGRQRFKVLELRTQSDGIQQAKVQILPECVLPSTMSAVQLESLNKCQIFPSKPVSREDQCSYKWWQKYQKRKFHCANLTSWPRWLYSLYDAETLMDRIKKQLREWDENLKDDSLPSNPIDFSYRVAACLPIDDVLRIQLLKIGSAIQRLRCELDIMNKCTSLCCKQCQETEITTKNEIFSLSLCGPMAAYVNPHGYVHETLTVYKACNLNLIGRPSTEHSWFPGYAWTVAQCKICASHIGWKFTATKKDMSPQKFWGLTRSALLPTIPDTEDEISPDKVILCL
For orientation: A western blot detects proteins with antibodies after separation by electrophoresis.

The target in data set [3] is T1, Protein cereblon/Indoleamine 2,3-dioxygenase 1. Description: PROTAC activity at CRBN/IDO1 in human U87 cells assessed as induction of IDO1 degradation at 50 to 100 nM pretreated with compound for 24 hrs followed by compound washout and measured upto 48 hrs by Western blotting analysis. The class given is cell-based. The note with it: dose 50-100 nM. The gist of the method: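 U87 cells given a 24 h PROTAC pulse, then cultured without compound for up to 48 h after washout. IDO1 assessed by Western blot.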
Target sequence in this assay (P14902 whole entry, looked up): as the sequence (P14902 whole entry, looked up) above
Target sequence in this assay (Q96SW2 whole entry, looked up): as the sequence (Q96SW2 whole entry, looked up) above

Data set [4] shares this target. Nature of the data set: PROTAC activity at CRBN/IDO1 in human U87 cells assessed as induction of IDO1 degradation by measuring remaining activity at 10 uM pretreated with IFN-gamma for 24 hrs followed by compound addition and measured after 24 hrs by Western blotting analysis (reference value: 100%). In kind it is cell-based. An outline of the steps: (§1)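 U87 cells given an extended dose range of PROTAC for 24 h, then Western blot for IDO1. IFNγ-induced IDO1 levels normalised to untreated samples. n = 3 independent experiments; mean ± SEM.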
Target sequence in this assay (P14902 whole entry, looked up): as the sequence (P14902 whole entry, looked up) above
Target sequence in this assay (Q96SW2 whole entry, looked up): as the sequence (Q96SW2 whole entry, looked up) above

Data set [5] is described as follows: Half life in female C57BL/6J mouse plasma at 50 mg/kg, ip by LC-MS/MS analysis. The class given is ADME, organism-based.
Data set [6] concerns the target T1, Protein cereblon/Indoleamine 2,3-dioxygenase 1. Nature of the data set: PROTAC activity at CRBN/IDO1 in human GBM43 cell assessed as induction of IDO1 degradation at 0.1 uM pretreated with IFN-gamma for 24 hrs followed by compound addition and measured after 24 hrs by Western blotting analysis (reference value: 100%). In kind it is cell-based. The gist of the method: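 GBM43 patient-derived cells given an extended dose range of PROTAC for 24 h. Protein analysed by Western blot for IDO1, and IFNγ-induced IDO1 normalised to untreated samples. n = 3 independent experiments; data as mean ± SEM.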
Target sequence in this assay (P14902 whole entry, looked up): as the sequence (P14902 whole entry, looked up) above
Target sequence in this assay (Q96SW2 whole entry, looked up): as the sequence (Q96SW2 whole entry, looked up) above

Data set [7] shares this target. Nature of the data set: PROTAC activity at CRBN/IDO1 in human GBM43 cell assessed as induction of IDO1 degradation pretreated with IFN-gamma for 24 hrs followed by compound addition and measured after 24 hrs by Western blot analysis. The class given is cell-based. The gist of the method:
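GBM43 cells treated for 24 h across an extended dose range. IDO1 Western blot, IFN-γ-induced IDO1 normalized to untreated; DC50 from n = 3 independent experiments.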
Target sequence in this assay (P14902 whole entry): as the sequence (P14902 whole entry, looked up) above
Target sequence in this assay (Q96SW2 whole entry): as the sequence (Q96SW2 whole entry, looked up) above

Data set [8] in a line: AUC (0 to infinity) in female C57BL/6J mouse brain at 50 mg/kg, ip by LC-MS/MS analysis. In kind it is ADME, organism-based.
Data set [9] concerns the target T1, Protein cereblon/Indoleamine 2,3-dioxygenase 1. Description: PROTAC activity at CRBN/IDO1 in human U87 cells assessed as induction of IDO1 degradation by measuring remaining activity at 100 nM pretreated with IFN-gamma for 24 hrs followed by compound addition and measured after 24 hrs by Western blotting analysis (reference value: 100%). In kind it is cell-based.
Target sequence in this assay (P14902 whole entry, looked up): as the sequence (P14902 whole entry, looked up) above
Target sequence in this assay (Q96SW2 whole entry, looked up): as the sequence (Q96SW2 whole entry, looked up) above

For another data set, the system named is MDA-MB-231. Nature of the data set: Inhibition of kynurenine production in human MDA-MB-231 cells pretreated with IFN-gamma for 24 hrs followed by compound addition and measured after 24 hrs by Ehrlich's reagent based analysis. The note with it: dose 50-100 nM. In kind it is functional, cell-based.
For data set [10], the target named is T1, Protein cereblon/Indoleamine 2,3-dioxygenase 1. Description: PROTAC activity at CRBN/IDO1 in human U87 cells assessed as induction of IDO1 degradation by measuring remaining activity at 3 uM pretreated with IFN-gamma for 24 hrs followed by compound addition and measured after 24 hrs by Western blotting analysis (reference value: 100%). The class given is cell-based. An outline of the steps:
as §1
Target sequence in this assay (P14902 whole entry, looked up): as the sequence (P14902 whole entry, looked up) above
Target sequence in this assay (Q96SW2 whole entry, looked up): as the sequence (Q96SW2 whole entry, looked up) above

Calls of active or inactive are those of the source. No cut-off for these calls is given here.

As usually defined, the half-life is how long it takes for the measured level to halve. The term DC50 denotes the concentration at which degradation of the target reaches its halfway point. As usually defined, the AUC(0-inf) is total exposure, with the tail of the curve extrapolated. Consider `C[C@@H](C(=O)Nc1cccc(OC2CCN(C(=O)CN3CCC(N4CCN(c5ccc6c(c5)C(=O)N(C5CCC(=O)NC5=O)C6=O)CC4)CC3)CC2)c1)[C@H]1CC[C@@H](c2ccnc3ccc(F)cc32)CC1` (some centres undefined), for which the inhibition entry with KNS-42, in the data set on U-87MG ATCC, with PDX-6 and in the data set on MDA-MB-231 was “Dose-dependent-effect” each time. In addition, the half-life in data set [1] was 11.8 h; in data set [5], 5.7 h. For the same molecule, the Activity in [2] came to 86%; in [4] it was 69%; in data set [6], 13%; in [9], 24%; in data set [10], 55%. For the same molecule, the result in [3] was Active. Further, the DC50 in [7] was determined as 11.8 nM. The AUC(0-inf) in [8] was 1 µM·h.

For the origin of these results see ChEMBL document CHEMBL6153131, “Rational Design and Optimization of a Potent IDO1 Proteolysis Targeting Chimera (PROTAC)” (J Med Chem, 2025).
